ChEMBL document CHEMBL1909611, “Identification and SAR of selective inducible nitric oxide synthase (iNOS) dimerization inhibitors” (Bioorg Med Chem Lett, 2011)

What was measured:
Type in all cases: cell-based
[1] = target: T1, Nitric oxide synthase 1 (Homo sapiens, UniProt P29475); experiment: Inhibition of human nNOS expressed in HEK293 cells assessed as inhibition ionomycin-induced nitric oxide production incubated for 24 hrs measured after 18 hrs of ionomycin challenge by 2,3-diaminonaphthalene assay
T1 sequence (P29475 whole entry): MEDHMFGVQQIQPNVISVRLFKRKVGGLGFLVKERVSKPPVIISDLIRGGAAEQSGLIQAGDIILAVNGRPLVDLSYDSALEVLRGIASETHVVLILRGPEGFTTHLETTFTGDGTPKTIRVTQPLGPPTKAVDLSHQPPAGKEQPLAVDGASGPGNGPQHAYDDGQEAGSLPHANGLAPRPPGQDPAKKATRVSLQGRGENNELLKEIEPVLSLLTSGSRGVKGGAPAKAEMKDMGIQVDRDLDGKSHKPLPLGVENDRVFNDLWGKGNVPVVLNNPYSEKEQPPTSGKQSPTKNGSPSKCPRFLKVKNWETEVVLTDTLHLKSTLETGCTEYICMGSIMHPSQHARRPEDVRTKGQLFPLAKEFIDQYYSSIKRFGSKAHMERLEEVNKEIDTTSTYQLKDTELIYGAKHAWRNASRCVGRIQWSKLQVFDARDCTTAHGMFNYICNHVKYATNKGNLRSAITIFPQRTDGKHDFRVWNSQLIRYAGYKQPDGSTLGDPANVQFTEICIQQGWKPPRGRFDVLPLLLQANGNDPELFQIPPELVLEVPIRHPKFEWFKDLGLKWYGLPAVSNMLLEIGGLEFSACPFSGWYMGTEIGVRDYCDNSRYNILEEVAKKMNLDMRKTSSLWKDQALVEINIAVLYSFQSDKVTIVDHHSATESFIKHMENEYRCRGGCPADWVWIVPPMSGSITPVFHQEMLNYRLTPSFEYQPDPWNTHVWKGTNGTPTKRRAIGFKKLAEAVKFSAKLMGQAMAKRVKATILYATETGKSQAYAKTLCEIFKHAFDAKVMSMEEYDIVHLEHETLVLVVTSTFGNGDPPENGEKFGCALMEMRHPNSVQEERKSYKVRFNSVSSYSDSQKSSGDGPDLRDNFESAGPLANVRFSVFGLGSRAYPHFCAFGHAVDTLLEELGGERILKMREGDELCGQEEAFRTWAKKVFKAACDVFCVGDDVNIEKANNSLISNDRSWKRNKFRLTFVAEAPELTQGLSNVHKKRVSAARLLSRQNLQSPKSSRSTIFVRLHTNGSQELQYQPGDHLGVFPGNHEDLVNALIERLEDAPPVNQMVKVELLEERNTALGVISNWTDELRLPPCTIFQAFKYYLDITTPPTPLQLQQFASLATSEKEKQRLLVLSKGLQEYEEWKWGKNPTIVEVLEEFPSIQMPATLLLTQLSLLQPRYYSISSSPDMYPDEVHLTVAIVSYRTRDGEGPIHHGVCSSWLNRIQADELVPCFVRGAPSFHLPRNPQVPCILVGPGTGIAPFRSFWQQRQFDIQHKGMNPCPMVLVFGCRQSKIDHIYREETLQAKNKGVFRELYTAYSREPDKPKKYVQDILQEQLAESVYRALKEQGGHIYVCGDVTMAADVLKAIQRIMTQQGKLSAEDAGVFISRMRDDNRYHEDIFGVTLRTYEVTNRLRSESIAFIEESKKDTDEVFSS
Outline: (§1)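 Transiently transfected cells plated at 5e5 cells/ml; compounds added immediately by pin transfer. Incubated 24 h with compound, then activated by ionophore (0.8 µM final). Fluorescence (ex 360/em 425 nm) read after raising pH with NaOH (0.12 N final). Values are mean of three experiments with SD. At 100 µM, <50% inhibition is reported as >100.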

[2] = target: T2, Nitric oxide synthase 3 (Homo sapiens) (UniProt P29474); experiment: Inhibition of human eNOS expressed in HEK293 cells assessed as inhibition A23187-induced nitric oxide production at 100 uM incubated for 24 hrs measured after 18 hrs of A23187 challenge by 2,3-diaminonaphthalene assay; outline: as §1
T2 sequence (whole entry): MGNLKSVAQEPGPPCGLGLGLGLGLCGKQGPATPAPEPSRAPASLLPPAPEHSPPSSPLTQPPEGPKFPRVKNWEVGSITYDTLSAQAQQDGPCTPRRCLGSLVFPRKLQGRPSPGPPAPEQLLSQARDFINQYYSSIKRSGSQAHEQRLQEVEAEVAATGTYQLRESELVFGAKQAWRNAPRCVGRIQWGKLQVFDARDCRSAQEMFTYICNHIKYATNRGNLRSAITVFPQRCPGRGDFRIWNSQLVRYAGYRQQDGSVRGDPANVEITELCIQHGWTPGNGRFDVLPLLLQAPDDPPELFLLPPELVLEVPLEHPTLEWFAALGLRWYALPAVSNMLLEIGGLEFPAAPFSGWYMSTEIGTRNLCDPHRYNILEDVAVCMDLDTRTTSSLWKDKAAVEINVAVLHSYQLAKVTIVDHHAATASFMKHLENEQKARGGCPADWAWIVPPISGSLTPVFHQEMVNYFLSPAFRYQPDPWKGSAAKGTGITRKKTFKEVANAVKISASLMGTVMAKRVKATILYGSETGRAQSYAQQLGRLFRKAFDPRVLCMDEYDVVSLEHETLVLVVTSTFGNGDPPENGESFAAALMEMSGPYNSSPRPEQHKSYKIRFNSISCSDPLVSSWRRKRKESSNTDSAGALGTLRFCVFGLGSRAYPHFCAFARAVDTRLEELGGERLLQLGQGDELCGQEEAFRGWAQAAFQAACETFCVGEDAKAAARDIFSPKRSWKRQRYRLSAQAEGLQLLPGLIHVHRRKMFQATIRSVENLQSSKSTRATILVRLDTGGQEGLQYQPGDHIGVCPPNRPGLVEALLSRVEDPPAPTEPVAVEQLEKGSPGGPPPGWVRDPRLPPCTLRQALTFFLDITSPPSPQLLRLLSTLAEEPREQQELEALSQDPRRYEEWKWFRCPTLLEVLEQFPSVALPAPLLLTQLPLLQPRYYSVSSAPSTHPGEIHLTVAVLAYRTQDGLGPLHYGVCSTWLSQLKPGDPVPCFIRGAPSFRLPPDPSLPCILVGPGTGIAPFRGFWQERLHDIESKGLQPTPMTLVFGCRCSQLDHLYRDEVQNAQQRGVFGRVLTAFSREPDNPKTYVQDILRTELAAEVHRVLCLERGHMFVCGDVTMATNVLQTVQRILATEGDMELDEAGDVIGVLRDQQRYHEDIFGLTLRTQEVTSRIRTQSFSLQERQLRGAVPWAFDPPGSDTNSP

[3] = target: T3, Nitric oxide synthase, inducible (Homo sapiens, UniProt P35228); experiment: Inhibition of human iNOS expressed in human HEK293 cells assessed as nitrite accumulation after 18 hrs by 2,3-diaminonapthalene assay
T3 sequence (P35228 whole entry): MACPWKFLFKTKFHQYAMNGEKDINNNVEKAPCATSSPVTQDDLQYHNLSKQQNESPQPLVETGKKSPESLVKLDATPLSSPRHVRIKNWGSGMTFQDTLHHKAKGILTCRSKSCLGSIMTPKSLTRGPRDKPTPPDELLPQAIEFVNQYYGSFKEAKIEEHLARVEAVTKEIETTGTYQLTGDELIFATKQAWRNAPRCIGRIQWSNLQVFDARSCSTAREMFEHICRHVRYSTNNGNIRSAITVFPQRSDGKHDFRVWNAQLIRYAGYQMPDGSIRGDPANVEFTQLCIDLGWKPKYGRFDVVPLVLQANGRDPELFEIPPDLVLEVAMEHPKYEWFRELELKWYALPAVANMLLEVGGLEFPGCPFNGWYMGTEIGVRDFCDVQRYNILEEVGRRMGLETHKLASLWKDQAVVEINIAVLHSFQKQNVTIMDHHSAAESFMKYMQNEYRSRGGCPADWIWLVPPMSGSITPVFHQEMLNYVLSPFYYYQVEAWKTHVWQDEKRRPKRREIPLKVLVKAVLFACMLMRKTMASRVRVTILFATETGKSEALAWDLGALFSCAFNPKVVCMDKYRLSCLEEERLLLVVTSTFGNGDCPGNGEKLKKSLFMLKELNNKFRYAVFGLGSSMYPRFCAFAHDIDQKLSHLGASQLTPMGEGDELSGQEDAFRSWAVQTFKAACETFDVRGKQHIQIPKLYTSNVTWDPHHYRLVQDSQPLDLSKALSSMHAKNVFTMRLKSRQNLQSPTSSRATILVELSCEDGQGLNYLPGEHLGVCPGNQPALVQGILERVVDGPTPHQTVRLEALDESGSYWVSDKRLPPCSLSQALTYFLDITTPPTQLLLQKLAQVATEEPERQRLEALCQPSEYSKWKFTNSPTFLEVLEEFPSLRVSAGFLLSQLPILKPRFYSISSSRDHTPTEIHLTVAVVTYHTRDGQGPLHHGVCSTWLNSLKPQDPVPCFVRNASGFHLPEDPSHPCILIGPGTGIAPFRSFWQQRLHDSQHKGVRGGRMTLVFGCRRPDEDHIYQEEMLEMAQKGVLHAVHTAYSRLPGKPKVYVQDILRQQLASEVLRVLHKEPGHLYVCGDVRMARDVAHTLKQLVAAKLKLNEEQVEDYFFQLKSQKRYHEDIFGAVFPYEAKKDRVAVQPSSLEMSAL
Outline: as §1, with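 “18” for “24”, “for nitrite accumulation.” for “with compound, then activated by ionophore (0.8 µM final).”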

[4] = target: T4, Nitric oxide synthase 3 (Homo sapiens, UniProt P29474); experiment: Inhibition of human eNOS expressed in HEK293 cells assessed as inhibition A23187-induced nitric oxide production incubated for 24 hrs measured after 18 hrs of A23187 challenge by 2,3-diaminonaphthalene assay; outline: as §1
T4 sequence (P29474 whole entry): T2 sequence (whole entry)

[5] = target: T1, Nitric oxide synthase 1; experiment: Inhibition of human nNOS expressed in HEK293 cells assessed as inhibition ionomycin-induced nitric oxide production at 100 uM incubated for 24 hrs measured after 18 hrs of ionomycin challenge by 2,3-diaminonaphthalene assay; outline: as §1
[6] = target: T3, Nitric oxide synthase, inducible; experiment: Inhibition of human iNOS expressed in human HEK293 cells assessed as nitrite accumulation at 100 uM after 18 hrs by 2,3-diaminonapthalene assay
Outline: as §1, with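 “18” for “24”, “for nitrite accumulation.” for “with compound, then activated by ionophore (0.8 µM final).”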

Cc1cc(-c2cccn2CCN(C)Cc2ccc3c(c2)OCO3)nc(-n2ccnc2)n1
EC50 [1]: > 100 µM | inhibition [2]: < 50% | EC50 [3]: 1.8 µM | EC50 [4]: > 100 µM | inhibition [5]: < 50%

c1coc(CN(CCCNCc2ccc3c(c2)OCO3)c2nc(-n3ccnc3)ns2)c1
EC50 [1]: 2.1 µM | inhibition [2]: < 50% | EC50 [3]: 0.014 µM | EC50 [4]: > 100 µM

CN(CCCNCc1ccc2[nH]ccc2c1)c1nc(-n2ccnc2)ns1
EC50 [1]: > 100 µM | inhibition [6]: < 50% | inhibition [2]: < 50% | EC50 [3]: > 100 µM | EC50 [4]: > 100 µM | inhibition [5]: < 50%

Cc1cc(C(=O)NCCN(C)Cc2ccc3c(c2)OCO3)nc(-n2ccnc2)n1
EC50 [1]: > 100 µM | inhibition [6]: < 50% | inhibition [2]: < 50% | EC50 [3]: > 100 µM | EC50 [4]: > 100 µM | inhibition [5]: < 50%

Cc1cc(CNC(=O)CNCc2ccc3c(c2)OCO3)nc(-n2ccnc2)n1
EC50 [1]: > 100 µM | inhibition [2]: < 50% | EC50 [3]: 0.293 µM | EC50 [4]: > 100 µM | inhibition [5]: < 50%

Oc1ccc(CN(CCCNCc2ccc3c(c2)OCO3)c2nc(-n3ccnc3)ns2)cc1
EC50 [1]: 11 µM | inhibition [2]: < 50% | EC50 [3]: 0.042 µM | EC50 [4]: > 100 µM

CN(CCCNCc1ccncc1)c1nc(-n2ccnc2)ns1
EC50 [1]: > 100 µM | inhibition [6]: < 50% | inhibition [2]: < 50% | EC50 [3]: > 100 µM | EC50 [4]: > 100 µM | inhibition [5]: < 50%

CN(CCCNC(=O)c1ccc2c(c1)OCO2)c1nc(-n2ccnc2)ns1
EC50 [1]: > 100 µM | inhibition [2]: < 50% | EC50 [3]: 6.3 µM | EC50 [4]: > 100 µM | inhibition [5]: < 50%

Cc1cc(C(C)NCCN(C)Cc2ccc3c(c2)OCO3)nc(-n2ccnc2)n1 (centres undefined)
EC50 [1]: 6 µM | inhibition [2]: < 50% | EC50 [3]: 0.029 µM | EC50 [4]: > 100 µM

CN(CCCNCc1ccc2c(c1)OC(F)(F)O2)c1nc(-n2ccnc2)ns1
EC50 [1]: > 100 µM | inhibition [2]: < 50% | EC50 [3]: 8.9 µM | EC50 [4]: > 100 µM | inhibition [5]: < 50%

CCCN(CCCNCc1ccc2c(c1)OCO2)c1nc(-n2ccnc2)ns1
EC50 [1]: 2.3 µM | inhibition [2]: < 50% | EC50 [3]: 0.009 µM | EC50 [4]: > 100 µM

c1cn(-c2nsc(N(CCCNCc3ccc4c(c3)OCO4)Cc3ccc4occc4c3)n2)cn1
EC50 [1]: 7.9 µM | inhibition [2]: < 50% | EC50 [3]: 0.09 µM | EC50 [4]: > 100 µM

N#CCN(CCCNCc1ccc2c(c1)OCO2)c1nc(-n2ccnc2)ns1
EC50 [1]: 7.2 µM | inhibition [2]: < 50% | EC50 [3]: 0.012 µM | EC50 [4]: > 100 µM

CN(CCCNCCc1ccc2c(c1)OCO2)c1nc(-n2ccnc2)ns1
EC50 [1]: 47 µM | inhibition [2]: < 50% | EC50 [3]: 0.23 µM | EC50 [4]: > 100 µM

CN(CCCNCc1ccc2c(c1)OCCO2)c1nc(-n2ccnc2)ns1
EC50 [1]: 24 µM | inhibition [2]: < 50% | EC50 [3]: 0.048 µM | EC50 [4]: > 100 µM

c1cn(-c2nsc(N(CCCNCc3ccc4c(c3)OCO4)Cc3nnn[nH]3)n2)cn1
EC50 [1]: > 100 µM | inhibition [2]: < 50% | EC50 [3]: 4 µM | EC50 [4]: > 100 µM | inhibition [5]: < 50%

Cn1cnc(CN(CCCNCc2ccc3c(c2)OCO3)c2nc(-n3ccnc3)ns2)c1
EC50 [1]: 18 µM | inhibition [2]: < 50% | EC50 [3]: 0.071 µM | EC50 [4]: > 100 µM

CN(C)c1ccc(CN(CCCNCc2ccc3c(c2)OCO3)c2nc(-n3ccnc3)ns2)cc1
EC50 [1]: 6.8 µM | inhibition [2]: < 50% | EC50 [3]: 0.163 µM | EC50 [4]: > 100 µM

c1cncc(CN(CCCNCc2ccc3c(c2)OCO3)c2nc(-n3ccnc3)ns2)c1
EC50 [1]: 0.48 µM | inhibition [2]: < 50% | EC50 [3]: 0.005 µM | EC50 [4]: > 100 µM

CNC(=O)CN(CCCNCc1ccc2c(c1)OCO2)c1nc(-n2ccnc2)ns1
EC50 [1]: 7.2 µM | inhibition [2]: < 50% | EC50 [3]: 0.059 µM | EC50 [4]: > 100 µM

NC(=O)CN(CCCNCc1ccc2c(c1)OCO2)c1nc(-n2ccnc2)ns1
EC50 [1]: 11 µM | inhibition [2]: < 50% | EC50 [3]: 0.081 µM | EC50 [4]: > 100 µM

Cc1cc(C2CCCN2C(=O)NCCc2ccc3c(c2)OCO3)nc(-n2ccnc2)n1 (centres undefined)
EC50 [1]: 2.7 µM | inhibition [2]: < 50% | EC50 [3]: 0.009 µM | EC50 [4]: > 100 µM

O=C(O)CN(CCCNCc1ccc2c(c1)OCO2)c1nc(-n2ccnc2)ns1
EC50 [1]: > 100 µM | inhibition [6]: < 50% | inhibition [2]: < 50% | EC50 [3]: > 100 µM | EC50 [4]: > 100 µM | inhibition [5]: < 50%

CN(CCCNCc1ccc(F)c(F)c1)c1nc(-n2ccnc2)ns1
EC50 [1]: > 100 µM | inhibition [6]: < 50% | inhibition [2]: < 50% | EC50 [3]: > 100 µM | EC50 [4]: > 100 µM | inhibition [5]: < 50%

Cc1cc(C2CCCN2CCN(C)Cc2ccc3c(c2)OCO3)nc(-n2ccnc2)n1 (centres undefined)
EC50 [1]: 3.9 µM | inhibition [2]: < 50% | EC50 [3]: 0.004 µM | EC50 [4]: > 100 µM

Cc1cc(C(C)NCCOCc2ccc3c(c2)OCO3)nc(-n2ccnc2)n1 (centres undefined)
EC50 [1]: > 100 µM | inhibition [2]: < 50% | EC50 [3]: 0.29 µM | EC50 [4]: > 100 µM | inhibition [5]: < 50%

COc1ccc(CNCCCN(C)c2nc(-n3ccnc3)ns2)cc1
EC50 [1]: > 100 µM | inhibition [2]: < 50% | EC50 [3]: 0.36 µM | EC50 [4]: > 100 µM | inhibition [5]: < 50%

CN(C)C(=O)CN(CCCNCc1ccc2c(c1)OCO2)c1nc(-n2ccnc2)ns1
EC50 [1]: > 100 µM | inhibition [2]: < 50% | EC50 [3]: 0.08 µM | EC50 [4]: > 100 µM | inhibition [5]: < 50%

Cc1cc(C2CCCN2C(=O)CNCc2ccc3c(c2)OCO3)nc(-n2ccnc2)n1 (centres undefined)
EC50 [1]: 6.6 µM | inhibition [2]: < 50% | EC50 [3]: 0.03 µM | EC50 [4]: > 100 µM

c1csc(CN(CCCNCc2ccc3c(c2)OCO3)c2nc(-n3ccnc3)ns2)c1
EC50 [1]: 0.69 µM | inhibition [2]: < 50% | EC50 [3]: 0.009 µM | EC50 [4]: > 100 µM

c1cn(-c2nsc(N(CCCNCc3ccc4c(c3)OCO4)Cc3nccs3)n2)cn1
EC50 [1]: 0.31 µM | inhibition [2]: < 50% | EC50 [3]: 0.006 µM | EC50 [4]: > 100 µM

Cc1cc(CCCCNCc2ccc3c(c2)OCO3)nc(-n2ccnc2)n1
EC50 [1]: > 100 µM | inhibition [2]: < 50% | EC50 [3]: 0.02 µM | EC50 [4]: > 100 µM | inhibition [5]: < 50%

COc1ccc(CNCCCN(C)c2nc(-n3ccnc3)ns2)cc1OC
EC50 [1]: > 100 µM | inhibition [2]: < 50% | EC50 [3]: 0.76 µM | EC50 [4]: > 100 µM | inhibition [5]: < 50%

c1cn(-c2nsc(N(CCCNCc3ccc4c(c3)OCO4)C3CC3)n2)cn1
EC50 [1]: 36 µM | inhibition [2]: < 50% | EC50 [3]: 0.056 µM | EC50 [4]: > 100 µM

Cc1cc(C2CCCN2CC(=O)NCc2ccc3c(c2)OCO3)nc(-n2ccnc2)n1 (centres undefined)
EC50 [1]: 9.5 µM | inhibition [2]: < 50% | EC50 [3]: 0.036 µM | EC50 [4]: > 100 µM

CCOC(=O)CN(CCCNCc1ccc2c(c1)OCO2)c1nc(-n2ccnc2)ns1
EC50 [1]: 7.6 µM | inhibition [2]: < 50% | EC50 [3]: 0.034 µM | EC50 [4]: > 100 µM

Cc1cc(CNC(=O)NCCc2ccc3c(c2)OCO3)nc(-n2ccnc2)n1
EC50 [1]: > 100 µM | inhibition [2]: < 50% | EC50 [3]: 0.014 µM | EC50 [4]: > 100 µM | inhibition [5]: < 50%
